Laboratory results from ChEMBL document CHEMBL3421557, “Sesamol reduces the atherogenicity of electronegative L5 LDL in vivo and in vitro” (J Nat Prod, 2015).
Activity calls are given as the source filed them.

Legend:
[1] = test system: Syrian golden hamster; experiment: Antiatherogenic activity in high-fat diet fed Syrian hamster assessed as downregulation of active caspase-3 expression in aorta at 50 to 100 mg/kg, po administered for 16 weeks by immunohistochemical analysis; assay type: functional, organism-based; details: Mesocricetus auratus
[2] = species: Homo sapiens; experiment: Activation of PI3K/Akt/eNOS signaling in HAEC assessed as inhibition of L5-induced caspase-3 activation preincubated for 30 mins followed by L5 induction measured after 24 hrs by Western blot analysis in presence of PI3K inhibitor wortmannin, Akt inhibitor, eNOS inhibitor L-NAME
Summary of the method: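 Primary HAECs (passage 3–4, 2% FBS complete medium) pretreated 30 min with vehicle (0.1% DMSO) or L-NAME (0.1 mM), then 3 µM test agent 30 min, then ± L5 (50 µg/mL) 24 h. Active caspase-3 measured by immunoblot on 50 µg lysate, normalized to β-actin relative to vehicle control. Densitometry, n = 4, mean ± SD, Student's t-test.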

[3] = test system: Syrian golden hamster; experiment: Antiatherogenic activity in high-fat diet fed Syrian hamster assessed as reduction of atherosclerotic lesions size in aortic arch at 100 mg/kg, po administered for 16 weeks by oil red o staining-based assay relative to high-fat diet fed control; assay type: functional, Mesocricetus auratus; set-up: scale not given: the % may be the effect or the level left
Summary of the method: (§1)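 High-fat-diet hamsters gavaged 50 or 100 mg/kg in 0.5% CMC for 16 weeks (n = 8/group). Aorta from root to mid-descending thoracic segment was fixed in 4% PFA and stained with 0.6% Oil Red O in 60% isopropanol for 30 min. Plaque area was taken as a ratio of total luminal area from stereoscope en face images. Mean ± SD, t-test.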

[4] = species: Homo sapiens; experiment: Reversal of L5-induced Akt dephosphorylation in HAEC at 3 uM preincubated for 30 mins followed by L5 induction measured after 24 hrs by Western blot analysis
Summary of the method: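 HAECs pretreated 30 min with vehicle (0.1% DMSO) or 3 µM agent, then ± L5 (50 µg/mL) for 24 h. p-Akt immunoblot normalized to β-actin relative to vehicle control. Densitometry, 4 independent experiments, mean ± SD, Student's t-test.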

[5] = test system: Syrian golden hamster; experiment: Antiatherogenic activity in high-fat diet fed Syrian hamster assessed as decrease in plasma L5 level at 100 mg/kg, po administered for 16 weeks by fast protein liquid chromatographic analysis (reference value: 13.7%); assay type: functional, Mesocricetus auratus; set-up: scale not given: the % may be the effect or the level left
[6] = test system: Syrian golden hamster; experiment: Antiatherogenic activity in high-fat diet fed Syrian hamster assessed as decrease in plasma trigylceride level at 50 to 100 mg/kg, po administered for 16 weeks by automated analyzer relative to high-fat diet fed control; assay type: functional, organism-based; details: Mesocricetus auratus
Summary of the method: (§2)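 High-fat-diet hamsters gavaged 50 or 100 mg/kg in 0.5% CMC for 16 weeks (n = 8/group); chow and HFD controls received vehicle. Serum from fasted blood (3000g, 10 min) was assayed for TC, TG, VLDL-C, LDL-C and HDL-C with enzymatic kits on an automated analyzer. Mean ± SD, Student's t-test versus HFD group.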

[7] = species: Homo sapiens; experiment: Induction of Akt phosphorylation in HAEC at 3 uM measured at 30 mins by Western blot analysis in presence of wortmannin and Akt inhibitor
Summary of the method: (§3)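 HAECs pretreated 30 min with vehicle (0.1% DMSO), 20 nM wortmannin or 2 nM Akt inhibitor, then ± 3 µM agent for 30 min. p-Akt and p-eNOS were immunoblotted and normalized to β-actin relative to vehicle control. Densitometry, n = 4 independent experiments, mean ± SD, t-test.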

[8] = test system: Syrian golden hamster; experiment: Antiatherogenic activity in high-fat diet fed Syrian hamster assessed as decrease in plasma low-density lipoprotein cholesterol level at 50 to 100 mg/kg, po administered for 16 weeks by automated analyzer relative to high-fat diet fed control; assay type: functional, organism-based; details: Mesocricetus auratus; summary of the method: as §2
[9] = test system: Syrian golden hamster; experiment: Antiatherogenic activity in high-fat diet fed po dosed Syrian hamster assessed as decrease in plasma L5 level administered for 16 weeks by fast protein liquid chromatographic analysis; assay type: functional, organism-based; details: Mesocricetus auratus
[10] = biological target: MAP kinase p38 (Homo sapiens) (UniProt O15264+Q15759+Q16539+P53778); experiment: Activation of PI3K/Akt/eNOS signaling in HAEC assessed as inhibition of L5-induced p38 MAPK phosphorylation preincubated for 30 mins followed by L5 induction measured after 120 mins by Western blot analysis in presence of PI3K inhibitor wortmannin, Akt inhibitor, eNOS inhibitor L-NAME; assay type: protein assay
Summary of the method: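 HAECs pretreated 30 min with vehicle (0.1% DMSO), wortmannin (20 nM), Akt inhibitor (2 nM) or L-NAME (0.1 mM), then ± agent (0.3, 1 or 3 µM) 30 min, then L5 (50 µg/mL) 120 min. Phospho-p38 MAPK immunoblot normalized to total p38 MAPK relative to vehicle control. Densitometry, 4 independent experiments, mean ± SD, t-test.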

[11] = test system: Syrian golden hamster; experiment: Antiatherogenic activity in high-fat diet fed po dosed Syrian hamster assessed as decrease in total LDL electronegativity administered for 16 weeks by agarose gel electrophoresis; assay type: functional, organism-based; details: Mesocricetus auratus
Summary of the method: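 Total LDL from hamsters fed 16 weeks as chow, HFD, or HFD plus 50 or 100 mg/kg by gavage in 0.5% CMC. LDL isolated by KBr ultracentrifugation with EDTA and nitrogen protection. Samples of 2.5 µg run on 0.7% agarose (90 mM Tris/90 mM boric acid, pH 8.2) at 100 V for 1.4 h to assess electronegativity.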

[12] = biological target: T1, Nitric oxide synthase 3 (Homo sapiens) (UniProt P29474); experiment: Induction of eNOS phosphorylation in HAEC at 3 uM measured at 30 mins by Western blot analysis in presence of wortmannin and Akt inhibitor; summary of the method: as §3
T1 sequence (whole entry): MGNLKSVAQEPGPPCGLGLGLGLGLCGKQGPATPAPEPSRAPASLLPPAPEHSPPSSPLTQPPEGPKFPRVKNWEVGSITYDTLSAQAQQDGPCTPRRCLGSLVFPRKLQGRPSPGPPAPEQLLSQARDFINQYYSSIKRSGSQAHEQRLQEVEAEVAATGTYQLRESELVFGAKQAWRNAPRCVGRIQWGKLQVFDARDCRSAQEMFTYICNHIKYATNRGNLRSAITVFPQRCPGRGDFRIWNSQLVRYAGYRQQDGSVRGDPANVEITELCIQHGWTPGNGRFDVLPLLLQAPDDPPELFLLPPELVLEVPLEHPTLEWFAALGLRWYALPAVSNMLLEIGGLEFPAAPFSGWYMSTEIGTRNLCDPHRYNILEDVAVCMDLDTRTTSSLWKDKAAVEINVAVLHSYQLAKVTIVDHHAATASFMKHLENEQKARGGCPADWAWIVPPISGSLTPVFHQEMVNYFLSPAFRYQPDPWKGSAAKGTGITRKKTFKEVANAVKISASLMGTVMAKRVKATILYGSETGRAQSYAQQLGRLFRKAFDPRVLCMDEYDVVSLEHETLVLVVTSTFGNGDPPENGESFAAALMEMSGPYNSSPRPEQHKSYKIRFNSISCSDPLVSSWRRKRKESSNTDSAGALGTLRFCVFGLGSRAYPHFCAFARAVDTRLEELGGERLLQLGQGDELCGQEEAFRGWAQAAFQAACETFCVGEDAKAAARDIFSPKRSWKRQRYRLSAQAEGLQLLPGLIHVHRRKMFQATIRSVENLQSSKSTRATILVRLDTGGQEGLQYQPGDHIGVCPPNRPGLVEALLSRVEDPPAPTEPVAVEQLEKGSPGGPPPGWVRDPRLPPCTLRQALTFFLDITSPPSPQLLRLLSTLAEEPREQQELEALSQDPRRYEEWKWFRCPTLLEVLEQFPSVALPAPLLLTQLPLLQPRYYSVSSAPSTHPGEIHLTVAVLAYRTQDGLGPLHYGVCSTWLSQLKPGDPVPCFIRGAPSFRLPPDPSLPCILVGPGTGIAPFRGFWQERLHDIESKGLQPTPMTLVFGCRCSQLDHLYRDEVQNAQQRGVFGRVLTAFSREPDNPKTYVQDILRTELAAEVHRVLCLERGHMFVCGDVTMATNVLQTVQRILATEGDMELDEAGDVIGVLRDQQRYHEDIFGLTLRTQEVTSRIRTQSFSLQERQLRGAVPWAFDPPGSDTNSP

[13] = test system: Syrian golden hamster; experiment: Antiatherogenic activity in high-fat diet fed Syrian hamster assessed as reduction of atherosclerotic lesions size in aortic arch at 50 mg/kg, po administered for 16 weeks by oil red o staining-based assay relative to high-fat diet fed control; assay type: functional, Mesocricetus auratus; set-up: scale not given: the % may be the effect or the level left; summary of the method: as §1
[14] = biological target: Oxidized low-density lipoprotein receptor 1 (Homo sapiens) (UniProt P78380); experiment: Inhibition of L5-activated LOX1-induced p38 MAPK phosphorylation in HAEC preincubated for 30 mins followed by L5 induction measured after 120 mins by Western blot analysis
Summary of the method: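 HAECs pretreated 30 min with TS92 anti-LOX-1 antibody (10 µg/mL), SB203580 (2 µM) or vehicle, then ± L5 or L1 control (50 µg/mL) for 120 min. Phospho-p38 immunoblot normalized to total p38. Densitometry, 4 experiments, mean ± SD.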

[15] = test system: Syrian golden hamster; experiment: Antiatherogenic activity in high-fat diet fed Syrian hamster assessed as decrease in plasma L5 level at 50 mg/kg, po administered for 16 weeks by fast protein liquid chromatographic analysis (reference value: 13.7%); assay type: functional, Mesocricetus auratus; set-up: scale not given: the % may be the effect or the level left
[16] = test system: Syrian golden hamster; experiment: Antiatherogenic activity in high-fat diet fed Syrian hamster assessed as decrease in plasma very-low-density lipoprotein cholesterol level at 50 to 100 mg/kg, po administered for 16 weeks by automated analyzer relative to high-fat diet fed control; assay type: functional, organism-based; details: Mesocricetus auratus; summary of the method: as §2
[17] = biological target: Oxidized low-density lipoprotein receptor 1 (Homo sapiens) (UniProt P78380); experiment: Inhibition of LOX1-induced DiI-L5 endocytosis in HAEC at 3 uM preincubated for 30 mins followed by DiI-L5 treatment measured after 8 hrs by fluorescence microscopic analysis
Summary of the method: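 L5 labeled with DiI (1 mg/mL L5 with 80 µM DiI, 37 °C overnight), re-isolated by ultracentrifugation and dialyzed. HAECs were pretreated ± 3 µM agent for 30 min, then given DiI-L5 (50 µg/mL) for 8 h. Internalization was imaged by fluorescence microscopy with Hoechst nuclear counterstain.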

[18] = species: Homo sapiens; experiment: Induction of Akt phosphorylation in HAEC at 3 uM after 10 to 30 mins by Western blot analysis
Summary of the method: (§4)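 HAECs treated with 3 µM agent or vehicle (0.1% DMSO) for 10, 30, 60, 120 and 240 min. Lysates were immunoblotted for p-eNOS and p-Akt, normalized to total eNOS or Akt relative to vehicle control. Densitometry, 4 independent experiments, mean ± SD, Student's t-test.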

[19] = biological target: T1, Nitric oxide synthase 3 (Homo sapiens); experiment: Induction of eNOS phosphorylation in HAEC at 3 uM after 60 to 240 mins by Western blot analysis; summary of the method: as §4
[20] = test system: Syrian golden hamster; experiment: Antiatherogenic activity in high-fat diet fed Syrian hamster assessed as decrease in plasma total cholesterol level at 50 to 100 mg/kg, po administered for 16 weeks by automated analyzer relative to high-fat diet fed control; assay type: functional, organism-based; details: Mesocricetus auratus; summary of the method: as §2
[21] = species: Homo sapiens; experiment: Inhibition of L5-induced LOX1 expression in HAEC at 0.3 to 3 uM by immunoblot analysis; assay type: functional
Summary of the method: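 HAECs exposed to agent at the indicated concentrations with L5 (50 µg/mL). LOX-1 immunoblot on lysates, normalized to β-actin relative to untreated control. Densitometry from 4 independent experiments, mean ± SD, Student's t-test.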

[22] = species: Homo sapiens; experiment: Inhibition of L5-induced apoptosis in HAEC preincubated for 30 mins followed by L5 induction measured after 24 hrs by Hoechst 33342 and calcein-AM staining-based fluorescence microscopic analysis; assay type: functional
Summary of the method: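 Subconfluent HAECs pretreated 30 min with vehicle (0.1% DMSO) or agent (0.3, 1, 3 µM), then ± L5 (50 µg/mL; L1 as negative control) for 24 h. Cells stained 10 min with 1 µM Hoechst 33342 plus calcein-AM and imaged by epifluorescence. Condensed or fragmented nuclei were scored as apoptotic; percentage of apoptotic cells from 6 samples, mean ± SD, t-test.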

[23] = test system: Syrian golden hamster; experiment: Toxicity in high-fat diet fed Syrian hamster assessed as mortality at 50 to 100 mg/kg, po administered for 16 weeks measured over 22 weeks; assay type: organism-based, Mesocricetus auratus; set-up: dose 50-100 mg/kg, route oral; details: in vivo, 3696 h
[24] = biological target: T1, Nitric oxide synthase 3 (Homo sapiens); experiment: Induction of eNOS phosphorylation in HAEC at 3 uM after 10 to 30 mins by Western blot analysis; summary of the method: as §4
[25] = test system: Syrian golden hamster; experiment: Toxicity in high-fat diet fed Syrian hamster assessed as change in body weight at 50 to 100 mg/kg, po administered for 16 weeks measured over 22 weeks; assay type: organism-based, Mesocricetus auratus; set-up: dose 50-100 mg/kg, route oral; details: in vivo, 3696 h
[26] = species: Homo sapiens; experiment: Inhibition of L5-induced caspase-3 activation in HAEC preincubated for 30 mins followed by L5 induction measured after 24 hrs by immunoblot analysis; assay type: functional
Summary of the method: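 HAECs pretreated 30 min with vehicle (0.1% DMSO) or agent (0.3–3 µM), then ± L5 (50 µg/mL) 24 h. Cleaved caspase-3 immunoblot normalized to β-actin relative to vehicle control. Densitometry, n = 4, mean ± SD, Student's t-test.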

[27] = species: Homo sapiens; experiment: Induction of Akt phosphorylation in HAEC at 3 uM after 60 to 240 mins by Western blot analysis; summary of the method: as §4

Oc1ccc2c(c1)OCO2
active: Activity [1] | Activity [4] | Activity [6] | Activity [8] | Activity [9] Dose-dependent effect | Activity [11] Dose-dependent effect | inhibition [14] Dose-dependent effect | Activity [16] | inhibition [17] | Activity [18] | Activity [20] | inhibition [21] | inhibition [22] Dose-dependent effect | Activity [24] | inhibition [26] Dose-dependent effect
31.5%: Activity [13]
Non-toxic: Activity [23] | Activity [25]
47.3%: Activity [3]
9.5%: Activity [15]
inactive: inhibition [2] | Activity [7] | inhibition [10] | Activity [12] | Activity [19] | Activity [27]
5.7%: Activity [5]
